According to article PMC3357394 (Organic & biomolecular chemistry, 2011):

How the values were obtained:
[1] = target: T1, recombinant CD38 (Homo sapiens, UniProt P28907); experiment: Inhibition of the NADase; assay type: biochemical; details: for inhibitory activity against CD38 NADase (in words): recombinant CD38
T1 sequence (P28907 45-300): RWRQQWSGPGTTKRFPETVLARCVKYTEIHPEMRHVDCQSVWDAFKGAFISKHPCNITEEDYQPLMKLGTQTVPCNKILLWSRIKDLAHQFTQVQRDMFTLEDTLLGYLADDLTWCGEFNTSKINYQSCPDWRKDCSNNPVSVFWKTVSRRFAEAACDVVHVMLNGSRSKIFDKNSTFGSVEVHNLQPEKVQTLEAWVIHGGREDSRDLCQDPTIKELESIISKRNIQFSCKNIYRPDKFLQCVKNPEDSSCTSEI

[2] = system: phenylephrine-induced contraction in rat aortic ring preparations with intact endothelium; details: Phe (1 μM)-contracted endothelium-intact rat aortic rings, 30-300 μM
Summary of the method: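 Endothelium-intact 3 mm thoracic aortic rings from male Sprague-Dawley rats (250–300 g) were held isometrically at 15 mN in Krebs solution (37°, 95% O2-5% CO2, pH≈7.4) and checked with 0.3 μM Phe then 1 μM ACh. After 60 min equilibration, rings were precontracted with 1 μM Phe and given cumulative water-dissolved test compound (30–300 μM). pD2 came from nonlinear fits of individual curves; mean±SEM, 3–5 rats/group.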

[3] = system: PC12 cells; details: cited from earlier work
[4] = target: CD38; details: inhibitors of CD38; cited from earlier work
[5] = target: NAD+ glycohydrolase activity of CD38; details: competitive inhibitor of NAD+ glycohydrolase activity of CD38; cited from earlier work

SMILES: COc1ccc(OCCOC[n+]2cccc(C(N)=O)c2)cc1.[Cl-] [Compound 3, 1-{[2-(4-methoxy-phenoxy)ethoxy]methyl}-3-(aminocarbonyl)-pyridinium chloride]
- IC50 [1]: 11.4 mM
- inhibitory activity against CD38 NADase (in words) [1]: weak inhibitory activities

SMILES: NC(=O)c1ccc[n+](COCCOc2ccc(Oc3ccccc3)cc2)c1.[Cl-] [Compound 4, 1-{[2-(4-phenoxy-phenoxy)ethoxy]methyl}-3-(aminocarbonyl)-pyridinium chloride]
- IC50 [1]: 3.42 mM
- inhibitory activity against CD38 NADase (in words) [1]: weak inhibitory activities
- vascular relaxing effect (in words) [2]: concentration-dependent relaxation

SMILES: NC(=O)c1ccc[n+](COCCOc2ccc([N+](=O)[O-])cc2)c1.[Cl-] [Compound 5, 1-{[2-(4-nitro-phenoxy)ethoxy]methyl}-3-(aminocarbonyl)-pyridinium chloride]
- IC50 [1]: 5.65 mM
- inhibitory activity against CD38 NADase (in words) [1]: weak inhibitory activities

SMILES: NC(=O)c1ccc[n+](COCCOc2cccc(C(F)(F)F)c2)c1.[Cl-] [Compound 6, 1-{[2-(3-trifluoromethyl-phenoxy)ethoxy]methyl}-3-(aminocarbonyl)-pyridinium chloride]
- inhibitory activity against CD38 NADase (in words) [1]: no affinity for CD38

SMILES: NC(=O)c1ccc[n+](COCCOc2cccc3cccnc23)c1.[Cl-] [Compound 7, 1-{[2-(8′-quinolyloxy)ethoxy]methyl}-3-(aminocarbonyl)-pyridinium chloride]
- inhibitory activity against CD38 NADase (in words) [1]: weak inhibitory activities
- inhibition of acetylcholine (Ach)-induced Ca2+ increase (in words) [3]: significantly inhibited

SMILES: NC(=O)c1ccc[n+](COCCCCOC[n+]2cccc(C(N)=O)c2)c1.[Cl-].[Cl-] [Compound 9, 1,4-dimethoxy-butylene-bis-N,N′-3-(aminocarbonyl)-pyridinium dichloride]
- vascular relaxing effect (in words) [2]: no such vascular relaxing effect

SMILES: NC(=O)c1ccc[n+](COC/C=C/COc2cccc3cccnc23)c1.[Cl-] [Compound 12, (E)-1-{[4-(8′-quinolyloxy)but-2-enyloxy]methyl}-3-(aminocarbonyl)-pyridinium chloride]
- inhibitory activity against CD38 NADase (in words) [1]: weak inhibitory activities

SMILES: NC(=O)c1ccc2c(ccc[n+]2COCCOc2ccc(Oc3ccccc3)cc2)c1.[Cl-] [Compound 13, 1-{[2-(4-phenoxy-phenoxy)ethoxy]methyl}-6-(aminocarbonyl)-quinolinium chloride]
- IC50 [1]: 2.12 mM
- inhibitory activity against CD38 NADase (in words) [1]: weak inhibitory activities

SMILES: NC(=O)c1c[n+](COCCOc2ccc(Oc3ccccc3)cc2)ccc1N.[Cl-] [Compound 14, 1-{[2-(4-phenoxy-phenoxy)ethoxy]methyl}-3-(aminocarbonyl)-4-amino-pyridiniu m chloride]
- IC50 [1]: 4.8 mM
- inhibitory activity against CD38 NADase (in words) [1]: weak inhibitory activities

SMILES: NC(=O)c1ccc[n+]([C@@H]2O[C@H](COP(=O)(O)O)C(O)C2F)c1 (stereo partly drawn) [ara-F NMN]
- Ki [4]: nano-molar range

SMILES: NC(=O)c1ccc[n+]([C@@H]2C[C@H](COP(=O)([O-])OP(=O)(O)OC[C@H]3O[C@@H](n4cnc5c(N)ncnc54)[C@H](O)[C@@H]3O)[C@@H](O)[C@H]2O)c1 [carba-NAD^+, dinucleotide carbanicotinamide adenine dinucleotide]
- IC50 [5]: ~100 µM
